Source: PubChem (several laboratories)
Hits are enriched below; roughly 2% of the tested compounds scored in any of these assays.
APJ agonist: agonists of human apelin receptor APJ, primary screen, CHO-K1 cells, PathHunter beta-arrestin, luminescence | P35414 | 0% DMSO wells, 100% apelin | activation, % at 20 µM | 330,000 tested, 0.11% active | AID 2520, 2010;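 active means activation more than six SD over the plate average, tested at 20 µM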;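 further: 0% = DMSO alone and 100% = apelin-13 at 10 nM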
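Assay system: CHO-K1 APJ beta-arrestin complementation cell line / Compound: single test compound dose, 20 µM final, 1% DMSO / Times: overnight seeding, 90 min compound at 25 °C, 1 h detection / Technique: beta-gal luminescence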
EBI2 antag: EBI2 receptor antagonists, beta-arrestin recruitment, primary screen, cell-based, luminescence, 7a,25-OHC stimulation, uHTS. G-protein coupled receptor 183 (Homo sapiens), P32249. 7a,25-OHC stimulated. inhibition, % at 5 µM. 360,000 tested, 0.81% active. AID 651636, 2012; in the data active means inhibition above about 38%;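 further: enzyme fragment complementation signal reports receptor beta-arrestin coupling in cells; 0% = agonist plus DMSO wells and 100% = wells without agonist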
CXCR6 block: CXCR6 receptor inhibitors, primary screen, cell-based, beta-arrestin, luminescence, CHO-K1 PathHunter, 1536-well | AID 602244, 2012 | 360,000 tested, 0.36% active | C-X-C chemokine receptor type 6 (Homo sapiens), O00574 | inhibition, % at 20 µM; in the data active means inhibition above about 34%, passing the limit was not always enough;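 further: antagonist mode with CXCL16 agonist at 10 nM final; 0% = 10 nM CXCL16 with DMSO and 100% = unstimulated wells without agonist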
APJ antag: antagonists of human apelin receptor APJ, primary screen, CHO-K1 cells, beta-arrestin complementation, luminescence; inhibition, % at 20 µM; 330,000 tested, 0.32% active; AID 2521, 2010;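 active means inhibition above about 40% at 20 µM, limit read from the data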;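 further: cells challenged with 10 nM apelin-13 agonist together with compound; plate controls were apelin-13 plus DMSO wells for no effect and DMSO wells lacking apelin-13 for full effect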
GAA850 FXN act: FXN promoter activators, primary screen, cell-based, luciferase luminescence, HEK293 lucGAA850 | activation, % at 6 µM | AID 540364, 2011 | 360,000 tested, 0.56% active | HEK293 lucGAA850 FXN promoter luciferase reporter, 24 h; percent of 10 µM SAHA response;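 active means activation above the average of all compounds screened plus 3 SD, cutoff fixed separately per campaign, cut at about 7.5% in these data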;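 further: 0% = DMSO wells and 100% = 10 µM SAHA wells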
CCR6 antag: CCR6 receptor antagonists, primary screen, cell-based, CHO-K1, luminescence, beta-arrestin, uHTS; inhibition, % at 20 µM; C-C chemokine receptor type 6 (Homo sapiens), P51684; CHO-K1 CCR6 PathHunter beta-arrestin, CCL20-stimulated; 340,000 tested, 0.49% active; AID 493098, 2011;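 active means compounds whose inhibition of the agonist-driven luminescence signal at 20 µM reaches about 50%, limit read from the data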;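 further: cells stimulated with CCL20 at 14 nM final; plate controls were DMSO with CCL20 for no effect and DMSO without agonist for full effect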
Target sequence (P51684 whole entry, looked up): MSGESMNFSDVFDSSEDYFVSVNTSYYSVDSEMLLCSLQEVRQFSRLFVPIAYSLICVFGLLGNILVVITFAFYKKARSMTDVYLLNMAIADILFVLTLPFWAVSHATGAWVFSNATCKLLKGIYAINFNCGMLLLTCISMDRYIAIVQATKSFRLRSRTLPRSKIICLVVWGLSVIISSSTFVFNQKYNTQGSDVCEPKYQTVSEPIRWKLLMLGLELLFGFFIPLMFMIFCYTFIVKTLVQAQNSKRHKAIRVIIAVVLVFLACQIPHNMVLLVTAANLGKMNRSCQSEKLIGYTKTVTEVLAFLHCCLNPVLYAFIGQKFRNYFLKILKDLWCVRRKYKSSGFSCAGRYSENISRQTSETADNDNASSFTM
EBI2 antag conf: EBI2 antagonist hit retest, beta-arrestin, confirmation, cell-based, single concentration, luminescence, 7a,25-OHC stimulation. inhibition, % at 5 µM. 7a,25-OHC antagonism. 2,400 tested, 29% active. shares compounds with EBI2 antag;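 active means inhibition of at least 50%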
EBI2 agonist: EBI2 agonist activity of antagonist hits, confirmation, counter-screen for EBI2 antagonist project, cell-based, single concentration, agonist mode, luminescence | shares compounds with EBI2 antag | EBI2-expressing cells, 60 min; 0% vehicle, 100% 7α,25-dihydroxycholesterol control | activation, % at 5 µM | 2,400 tested, under 10 active;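 active means activation of at least 50%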
bGal counter: E. coli beta-galactosidase enzyme inhibition, confirmation, counter-screen for EBI2 antagonist project, biochemical, luminescence, single concentration; shares compounds with EBI2 antag; purified beta-galactosidase, luminescent Galacton Star, 15 min; inhibition, % at 5 µM; 2,400 tested, 1% active; AID 652176, 2013;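 active means replicate-average signal at least 3 plate SD below neutral wells, shown as high inhibition, flagging enzyme-inhibiting false positives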;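 further: 0% = DMSO wells with enzyme and 100% = wells lacking enzyme; higher means stronger loss of beta-gal luminescence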
Numbers without * were called inactive.

Screening Cc1ccc(S(=O)(=O)N2CCN(C(=O)CCCOc3ccc(Cl)cc3C)CC2)cc1 returned APJ agonist 7.1, EBI2 antag 78.8*, CXCR6 block 5.2, APJ antag 7.2, GAA850 FXN act -2.8, CCR6 antag 14.0, EBI2 antag conf 44.5, EBI2 agonist 0.6 and bGal counter 2.2.
Screening Cc1ccc(Nc2ccc(C(=O)NC3CCCCC3)cn2)cc1 returned APJ agonist -0.1, EBI2 antag 83.7*, CXCR6 block -2.5, APJ antag -13.0, GAA850 FXN act 3.3, CCR6 antag 10.5, EBI2 antag conf 57.6*, EBI2 agonist 0.2 and bGal counter -10.7.
`CN(c1ccccc1)c1nc(N2CCCC2)nc(-n2ccnc2)n1` gave APJ agonist -0.6, EBI2 antag 31.9, CXCR6 block 9.4, APJ antag 21.9, GAA850 FXN act 0.6 and CCR6 antag 22.4.
Screening COc1cccc(CN(C)C(=O)Cc2c[nH]c3ccccc23)c1 returned APJ agonist -4.2, EBI2 antag 51.2*, CXCR6 block -7.0, APJ antag 9.3, GAA850 FXN act 2.7, CCR6 antag 4.2, EBI2 antag conf 39.8, EBI2 agonist -1.1 and bGal counter -3.3.
For Oc1ccc(-c2nccc(-c3ccc(F)cc3)n2)cc1 the results were APJ agonist -0.3, EBI2 antag 12.2, CXCR6 block -2.9, APJ antag 4.8, GAA850 FXN act -2.7 and CCR6 antag -8.7.
For COc1cccc(Cn2c(C(C)n3c(-c4cnccn4)nc4ccccc43)nc3ccccc32)c1 (centres undefined) the results were EBI2 antag 26.9.
Screening Cc1ccc(OCC(=O)N2CCN(C(=O)Cc3ccccc3)CC2)cc1 returned APJ agonist -1.4, EBI2 antag 57.7*, CXCR6 block 1.4, APJ antag 7.0, GAA850 FXN act 0.7, CCR6 antag -25.8, EBI2 antag conf 49.4, EBI2 agonist -1.5 and bGal counter -4.3.
For Cc1ccc(-c2cnc(C(O)c3cccc(Cl)c3)[nH]2)cc1 (centres undefined) the results were EBI2 antag -0.7, CXCR6 block -2.6 and GAA850 FXN act -0.8.
`COc1ccc(CCN2C(=O)C(Oc3ccccc3C)C2c2ccc3c(c2)OCO3)cc1` (centres undefined) gave APJ agonist -2.4, EBI2 antag 55.0*, CXCR6 block 5.9, APJ antag -21.1, GAA850 FXN act -1.4, CCR6 antag 16.7, EBI2 antag conf 23.7, EBI2 agonist 2.0 and bGal counter 2.7.
`O=C(NCc1ccccc1Cl)C1CCCN(c2nc3ccsc3c(=O)s2)C1` (centres undefined) gave APJ agonist -5.1 and APJ antag -11.1.
